Assay results taken from ChEMBL document CHEMBL2406962, “Adenosine Dioxolane Nucleoside Phosphoramidates as Antiviral Agents for Human Immunodeficiency and Hepatitis B Viruses” (ACS Med Chem Lett, 2013).

Assays:
CCRF-CEM = experiment: Cytotoxicity against human CEM cells after 2 to 4 days by MTT assay; type: cell-based
Method in brief: (§1)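 Cytotoxicity in human PBM cells, Vero (African green monkey kidney epithelial) cells and CEM (human T-cell-derived line) cells, with compounds tested up to 100 μM.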

PBMC [1] = experiment: Cytotoxicity against human PBMC after 2 to 4 days by MTT assay; type: cell-based; method in brief: as §1
[2] = tested on: Human immunodeficiency virus 1; experiment: Antiviral activity against Human immunodeficiency virus 1 LAI infected in PHA-stimulated human PBMC; type: functional, organism-based
Hepatitis B virus = experiment: Antiviral activity against Hepatitis B virus infected in human HepAD38 cells after 5 days; type: functional, organism-based; details: HePAD38, 120 h
Huh-7 = experiment: Cytotoxicity against human HuH7 cells after 2 to 4 days by MTT assay; type: cell-based
Vero = experiment: Cytotoxicity against African green monkey Vero cells after 2 to 4 days by MTT assay; type: cell-based; details: chlorocebus sabaeus; method in brief: as §1
HepG2 = experiment: Cytotoxicity against human HepG2 cells after 2 to 4 days by neutral red dye uptake assay; type: cell-based
PBMC [3] = experiment: Drug metabolism in human PBMC assessed as dioxolane-A triphosphate level measured per 10^6 cells at 50 uM after 4 hrs by LC-MS/MS analysis; type: ADME, cell-based; design: unit: pmol/10^6 cells
PBMC [4] = experiment: Drug metabolism in human PBMC assessed as 6-cyclopropylamino purine dioxolane triphosphate level measured per 10^6 cells at 50 uM after 4 hrs by LC-MS/MS analysis; type: ADME, cell-based
in vivo = details: mouse

| SMILES | CC50 (CCRF-CEM) [µM] | CC50 (PBMC [1]) [µM] | EC50 [2] [µM] | EC50 (Hepatitis B virus) [µM] | CC50 (Huh-7) [µM] | CC50 (Vero) [µM] | CC50 (HepG2) [µM] | Drug metabolism (PBMC [3]) [pmol] | Drug metabolism (PBMC [4]) [pmol] | LD50 (in vivo) [mg/kg] |
| --- | --- | --- | --- | --- | --- | --- | --- | --- | --- | --- |
| OC[C@@H]1OC[C@H](n2cnc3c(NC4CC4)ncnc32)O1 | > 100 | > 100 | 92 | > 10 | > 100 | > 100 | > 100 |  |  |  |
| CCOC(=O)[C@H](C)NP(=O)(OC[C@@H]1OC[C@H](n2cnc3c(NC4CC4)ncnc32)O1)Oc1ccccc1 (stereo partly drawn) | > 100 | > 100 | 0.086 | 0.8 | > 100 | > 100 | > 100 | 0.11 | 0.13 |  |
| CCOC(=O)CCc1ccccc1OP(=O)(N[C@@H](C)C(=O)OCC)OC[C@@H]1OC[C@H](n2cnc3c(NC4CC4)ncnc32)O1 (stereo partly drawn) | > 100 | > 100 | 0.77 | > 10 | 65 | > 100 | > 100 | 0.14 | 0.19 |  |
| CC(C)OC(=O)CCc1ccccc1OP(=O)(N[C@@H](C)C(=O)OC(C)C)OC[C@@H]1OC[C@H](n2cnc3c(NC4CC4)ncnc32)O1 (stereo partly drawn) | 84 | > 100 | 11 | > 10 | 57 | > 100 | > 100 |  |  |  |
| COc1ncnc2c1ncn2[C@H]1CO[C@@H](COP(=O)(N[C@@H](C)C(=O)OC(C)C)Oc2ccccc2CCC(=O)OC(C)C)O1 (stereo partly drawn) | > 100 | > 100 | 7 | > 10 | 52 | > 100 | > 100 |  |  |  |
| CCOC(=O)[C@H](C)NP(=O)(OC[C@@H]1OC[C@H](n2cnc3c(N)ncnc32)O1)Oc1ccccc1 (stereo partly drawn) | 18 | 2 | 0.00056 | 0.03 | 7.3 | 80 | > 100 | 200 |  |  |
| CCOC(=O)CCc1ccccc1OP(=O)(N[C@@H](C)C(=O)OCC)OC[C@@H]1OC[C@H](n2cnc3c(N)ncnc32)O1 (stereo partly drawn) | 53 | 12 | 0.0033 | 0.3 | 12 | 36 | > 100 | 90 |  |  |
| CCOC(=O)[C@H](C)NP(=O)(OC[C@@H]1OC[C@H](n2cnc3c(OC)ncnc32)O1)Oc1ccccc1 (stereo partly drawn) | > 100 | > 100 | 0.34 | > 10 | 80 | > 100 | > 100 |  |  |  |
| CCOC(=O)CCc1ccccc1OP(=O)(N[C@@H](C)C(=O)OCC)OC[C@@H]1OC[C@H](n2cnc3c(OC)ncnc32)O1 (stereo partly drawn) | > 100 | > 100 | 0.42 | > 10 | 80 | 93 | > 100 |  |  |  |
| Nc1ncnc2c1ncn2[C@H]1CO[C@@H](CO)O1 |  |  |  |  |  |  |  | 0.18 |  |  |
| Nc1nc(N)c2ncn([C@H]3CO[C@@H](CO)O3)c2n1 [AMDOXOVIR] | > 100 | > 100 | 0.4 | > 9 | > 100 | > 100 | > 100 |  |  |  |
| Oc1ccccc1 [PHENOL] |  |  |  |  |  |  |  |  |  | 270 |
